Active and inactive are the calls of the source. The rule behind the calls is not given here.
Key:
[1] = target: Cannabinoid receptor 2 (Mus musculus) (UniProt P47936); test: Agonist activity at CB2 receptor in mouse MC3T3-E1 cells assessed as induction of bone activity by measuring increase in collagen I gene expression at 1 uM incubated for 72 hrs by real time PCR analysis; format: cell-based
Method in brief: (§1)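 MC3T3-E1 cells in DMEM/10% FBS for 24 h; attached cells moved to osteogenic medium (50 μg/mL ascorbic acid, 10⁻⁹ M dexamethasone, 10 mM β-glycerophosphate) with agent (HU308 10⁻⁶–10⁻⁸ M; antagonists 10⁻⁶ M) or vehicle, 72 h at 37 °C, 5% CO₂. Collagen type I mRNA from total RNA by RT-qPCR, ΔΔCT relative quantification; three experiments in triplicate.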

[2] = target: Cannabinoid receptor 2 (Homo sapiens, UniProt P34972); test: Displacement of [3H]CP55940 from human CB2R transfected in HEK293EBNA cell membrane incubated for 90 mins by Microbeta TriLux based luminescence analysis; format: cell membranes, HEK293-EBNA
Chain of Cannabinoid receptor 2 (P34972 whole entry): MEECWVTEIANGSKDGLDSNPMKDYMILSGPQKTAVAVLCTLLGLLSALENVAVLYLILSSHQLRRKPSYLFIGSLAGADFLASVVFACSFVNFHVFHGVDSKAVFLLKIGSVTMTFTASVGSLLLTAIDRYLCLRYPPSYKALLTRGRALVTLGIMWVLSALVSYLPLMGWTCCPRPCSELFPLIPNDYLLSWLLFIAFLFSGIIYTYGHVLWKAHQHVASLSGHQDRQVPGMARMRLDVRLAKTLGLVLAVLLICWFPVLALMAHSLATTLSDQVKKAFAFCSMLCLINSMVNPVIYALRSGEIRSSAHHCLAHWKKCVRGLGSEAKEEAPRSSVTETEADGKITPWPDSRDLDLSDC

[3] = target: T1, Cannabinoid receptor 1 (Homo sapiens, UniProt P21554); test: Displacement of [3H]CP55940 from human CB1R transfected in HEK293EBNA cell membranes incubated for 90 mins by Microbeta TriLux based luminescence analysis; parameters: species or system HEK293-EBNA
T1 sequence (P21554 whole entry): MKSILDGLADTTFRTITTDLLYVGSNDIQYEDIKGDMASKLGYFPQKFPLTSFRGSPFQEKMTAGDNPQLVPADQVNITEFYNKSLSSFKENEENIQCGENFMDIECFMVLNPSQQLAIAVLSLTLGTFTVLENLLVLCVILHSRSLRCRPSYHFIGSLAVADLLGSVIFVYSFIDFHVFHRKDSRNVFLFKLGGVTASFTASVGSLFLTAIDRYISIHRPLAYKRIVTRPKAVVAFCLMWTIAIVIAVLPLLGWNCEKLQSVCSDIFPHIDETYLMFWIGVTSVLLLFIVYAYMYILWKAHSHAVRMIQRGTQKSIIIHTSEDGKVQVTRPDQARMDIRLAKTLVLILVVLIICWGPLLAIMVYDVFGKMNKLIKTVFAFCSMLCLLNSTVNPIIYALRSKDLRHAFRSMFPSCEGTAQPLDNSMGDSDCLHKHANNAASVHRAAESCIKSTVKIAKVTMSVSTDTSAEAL

[4] = test system: HEK293-EBNA; test: Selectivity index, ratio of Ki for human CB1R transfected in HEK293EBNA cell membrane to ratio of Ki for human CB2R transfected in HEK293EBNA cell membrane incubated for 90 mins by Microbeta TriLux based luminescence analysis
Method in brief: (§2)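 Membranes of HEK293EBNA cells expressing human CB1 (~0.415 mg/mL protein) or CB2 (~0.18 mg/mL) incubated 90 min at 30 °C with [³H]-CP55940 (0.54 nM CB1; 0.33 nM CB2) and competitor, in Tris buffer pH 7.4 with EDTA, MgCl₂, BSA. Filtered, washed, bound radioactivity counted; IC50 by curve fitting, Ki by Cheng–Prusoff; selectivity = Ki CB1/Ki CB2.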

[5] = target: Cannabinoid receptor 2 (Mus musculus) (UniProt P47936); test: Antagonist activity at CB2 receptor in mouse MC3T3-E1 cells assessed as inhibition of HU308-induced collagen I gene expression at 1 uM pretreated with compound and HU308 for 24 hrs followed by further incubation with HU308 for 48 hrs by real time PCR analysis; format: cell-based; settings: filed as antagonist, time 72.0 hrs
Method in brief: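 MC3T3-E1 cells seeded 24 h in DMEM/10% FBS, then pre-treated 24 h in osteogenic medium (ascorbic acid, dexamethasone, β-glycerophosphate) with 10⁻⁶ M antagonist plus HU308 10⁻⁸ M; medium then replaced by osteogenic medium with HU308 10⁻⁸ M alone (controls vehicle) for 48 h more. Collagen I mRNA by RT-qPCR, ΔΔCT; three experiments in triplicate.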

[6] = species: Mus musculus; test: Antagonist activity at cannabinoid receptor in ICR mouse vas deferens assessed as reduction of WIN55212-2-induced inhibition of electrically evoked contraction at 1 uM incubated for 10 mins prior to WIN55212-2 addition; format: tissue-based
[7] = test system: MC3T3-E1; test: Cytotoxicity against mouse MC3T3-E1 cell assessed as reduction in cell viability at 1 uM incubated for 48 hrs by MTT assay; format: cell-based; settings: mc3t3-e1, 48 h
Method in brief: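 MC3T3-E1 cells in 96-well plates, 24 h in DMEM/10% FBS, then 48 h with compound at 10⁻⁶ M or vehicle; viability by MTT reduction; three experiments in sextuplicate.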

[8] = target: T1, Cannabinoid receptor 1; test: Displacement of [3H]CP55940 from human CB1R transfected in HEK293EBNA cell membrane incubated for 90 mins by Microbeta TriLux based luminescence analysis relative to control; format: cell membranes; settings: HEK293-EBNA; method in brief: as §2
[9] = target: Cannabinoid receptor 2 (Mus musculus) (UniProt P47936); test: Agonist activity at CB2 receptor in mouse MC3T3-E1 cells assessed as induction of bone activity by measuring increase in collagen I gene expression at 0.01 to 1 uM incubated for 72 hrs by real time PCR analysis; format: cell-based; settings: filed as agonist, dose microM 0.01-1, time 72.0 hrs; method in brief: as §1

Chain of Cannabinoid receptor 2 (Mus musculus) (P47936 whole entry): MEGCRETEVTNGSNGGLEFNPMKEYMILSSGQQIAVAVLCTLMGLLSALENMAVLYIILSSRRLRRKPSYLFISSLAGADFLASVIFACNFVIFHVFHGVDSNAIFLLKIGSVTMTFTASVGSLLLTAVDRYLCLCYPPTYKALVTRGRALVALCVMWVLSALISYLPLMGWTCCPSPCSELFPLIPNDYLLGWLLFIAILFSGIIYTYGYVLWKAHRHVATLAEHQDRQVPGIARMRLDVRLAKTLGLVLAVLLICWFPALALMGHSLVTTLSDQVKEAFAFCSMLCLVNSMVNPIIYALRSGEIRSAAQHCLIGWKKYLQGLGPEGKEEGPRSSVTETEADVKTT

Row | Structure (SMILES) | Ki [2] | Ki [3] | Ratio Ki [4] | inhibition ([6]; filed as antagonist) | inhibition [6] | other results
1 | CCCn1nc(OCc2ccc3ccccc3c2)c2cc([N+](=O)[O-])ccc21 | 0.47 µM | 0.356 µM | 0.8 | Active |  | Activity [1]: inactive; inhibition [5]: Active; Activity [7]: Non-Toxic
2 | Nc1ccc2c(c1)c(OCc1ccccc1)nn2Cc1ccccc1 |  |  | 2.5 | Active |  | 
3 | c1ccc2cc(COc3n[nH]c4ccccc34)ccc2c1 | 7 µM | 21.7 µM | 3.1 |  | inactive | 
4 | O=[N+]([O-])c1ccc2c(c1)c(OCC1CCCCC1)nn2Cc1ccccc1 |  |  | > 444 | Active |  | Activity [1]: inactive; inhibition [5]: Active; Activity [7]: Non-Toxic
5 | O=[N+]([O-])c1ccc2[nH]nc(OCc3cccc4ccccc34)c2c1 | 0.9 µM | > 40 µM | > 44.4 | Active |  | inhibition [8]: 38%
6 | c1ccc(COc2nn(Cc3ccccc3)c3ccccc23)cc1 |  |  | 0.7 |  | inactive | 
7 | O=[N+]([O-])c1ccc2c(c1)c(OCc1ccc3ccccc3c1)nn2Cc1ccccc1 |  |  | > 25 |  | inactive | 
8 | COc1ccc(COc2n[nH]c3ccc([N+](=O)[O-])cc23)cc1 | 1.8 µM | > 40 µM | > 22.2 |  | inactive | 
9 | CCCCCn1nc(OCc2ccc(OC)cc2)c2cc([N+](=O)[O-])ccc21 |  |  | 1.6 | Active |  | 
10 | Cn1nc(OCc2ccc3ccccc3c2)c2cc([N+](=O)[O-])ccc21 | 3.5 µM | > 40 µM | > 11.4 | Active |  | 
11 | Cn1nc(OCc2ccc3ccccc3c2)c2ccccc21 | 10.1 µM | 4 µM | 0.4 | Active |  | 
12 | CCCCCOc1nn(CCCCC)c2ccc([N+](=O)[O-])cc12 |  |  | 1.9 |  | inactive | 
13 | Cn1nc(OCCc2ccccc2)c2cc([N+](=O)[O-])ccc21 | 1.2 µM | > 40 µM | > 33.3 |  | inactive | inhibition [8]: 25%
14 | COc1ccc(COc2n[nH]c3ccccc23)cc1 | 4.5 µM | 21 µM | 4.7 |  | inactive | 
15 | CCCn1nc(OCc2ccc3ccccc3c2)c2cc(N)ccc21 | 2.9 µM | 1.6 µM | 0.6 |  | inactive | 
16 | CCCCCn1nc(OCc2ccc3ccccc3c2)c2cc([N+](=O)[O-])ccc21 |  |  | 1.2 |  | inactive | 
17 | O=[N+]([O-])c1ccc2c(c1)c(OCc1ccccc1)nn2Cc1ccccc1 |  |  | 3 |  | inactive | 
18 | Cc1c(C(=O)NN2CCCCC2)nn(-c2ccc(Cl)cc2Cl)c1-c1ccc(I)cc1 |  |  |  | Active |  | 
19 | O=[N+]([O-])c1ccc2[nH]nc(OCc3ccc4ccccc4c3)c2c1 | 5 µM | 13.6 µM | 2.7 |  | inactive | 
20 | c1ccc2cc(COc3nn(CCC4CCCCC4)c4ccccc34)ccc2c1 | > 40 µM | 0.15 µM | < 0.004 |  | inactive | 
21 | Cn1nc(OCc2cccc3ccccc23)c2cc([N+](=O)[O-])ccc21 | 0.25 µM | ≥ 40 µM | > 160 | Active |  | 
22 | c1ccc2c(COc3n[nH]c4ccccc34)cccc2c1 | 0.44 µM | 1.6 µM | 3.6 |  | inactive | 
23 | CCCCCCC(C)(C)c1cc(OC)c([C@H]2C=C(CO)[C@H]3C[C@@H]2C3(C)C)c(OC)c1 |  |  |  |  |  | Activity [9]: Active
24 | c1ccc2c(c1)c(OCC1CCCCC1)nn2CC1CCCCC1 |  |  | 0.2 |  | inactive | 

Reference: ChEMBL document CHEMBL4725407, “New cannabinoid receptor antagonists as pharmacological tool” (Bioorg Med Chem, 2020)
